Laboratory results: ChEMBL document CHEMBL1764997, “(Z)-3-butylidenephthalide from Ligusticum porteri , an α-glucosidase inhibitor” (J Nat Prod, 2011)
Active and inactive are the calls of the source. The rule behind the calls is not given here.

How the values were obtained:
[1] = target: Alpha-glucosidase MAL62 (Saccharomyces cerevisiae) (UniProt P07265); experiment: (§1) Inhibition of yeast alpha-glucosidase assessed as inhibition of p-nitrophenyl-alpha-D-glucopyranoside substrate hydrolysis after 35 mins by spectroscopy
Alpha-glucosidase MAL62 (Saccharomyces cerevisiae), sequence (P07265 whole entry): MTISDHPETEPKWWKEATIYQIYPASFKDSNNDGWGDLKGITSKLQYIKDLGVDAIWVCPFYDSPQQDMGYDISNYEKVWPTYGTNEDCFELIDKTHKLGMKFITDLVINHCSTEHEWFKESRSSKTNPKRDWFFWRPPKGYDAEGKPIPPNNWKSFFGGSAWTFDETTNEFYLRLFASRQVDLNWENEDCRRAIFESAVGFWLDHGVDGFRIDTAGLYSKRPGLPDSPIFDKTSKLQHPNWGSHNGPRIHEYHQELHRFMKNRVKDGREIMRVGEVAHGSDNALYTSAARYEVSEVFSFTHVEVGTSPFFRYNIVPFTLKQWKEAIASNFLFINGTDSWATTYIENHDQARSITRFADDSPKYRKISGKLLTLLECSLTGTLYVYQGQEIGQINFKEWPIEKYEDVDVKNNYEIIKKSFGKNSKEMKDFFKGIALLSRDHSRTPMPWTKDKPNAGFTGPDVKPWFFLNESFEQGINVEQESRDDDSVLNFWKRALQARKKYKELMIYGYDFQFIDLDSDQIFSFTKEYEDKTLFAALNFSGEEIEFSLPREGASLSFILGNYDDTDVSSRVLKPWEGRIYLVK

Mus musculus [2] = experiment: Antihyperglycemic activity in ICR mouse assessed as change in blood glucose level at 31.2 mg/kg at 1 hr by oral glucose tolerance test (RVb= 1.5 %); type: functional
Mus musculus [3] = experiment: Antihyperglycemic activity in ICR mouse assessed as change in blood glucose level at 31.2 mg/kg at 1.5 hrs by oral glucose tolerance test (RVb= 2.5 %); type: functional
Mus musculus [4] = experiment: Antihyperglycemic activity in ICR mouse assessed as change in blood glucose level at 31.2 mg/kg at 2 hrs by oral glucose tolerance test (RVb= -12 %); type: functional
Mus musculus [5] = experiment: Antihyperglycemic activity in ICR mouse assessed as change in blood glucose level at 56.2 mg/kg at 0.5 hr by oral glucose tolerance test (RVb= 59 %); type: functional
Mus musculus [6] = experiment: Antihyperglycemic activity in ICR mouse assessed as change in blood glucose level at 56.2 mg/kg at 1 hr by oral glucose tolerance test (RVb= 1.5 %); type: functional
Mus musculus [7] = experiment: Antihyperglycemic activity in ICR mouse assessed as change in blood glucose level at 56.2 mg/kg at 1.5 hrs by oral glucose tolerance test (RVb= 2.5 %); type: functional
Mus musculus [8] = experiment: Antihyperglycemic activity in ICR mouse assessed as change in blood glucose level at 56.2 mg/kg at 2 hrs by oral glucose tolerance test (RVb= -12 %); type: functional
Mus musculus [9] = experiment: Antidiabetic activity in streptozotocin-induced diabetic ICR mouse assessed as change in blood glucose level at 10 mg/kg after 0.5 hr by oral glucose tolerance test (RVb= 51.9 %); type: functional
Mus musculus [10] = experiment: Antidiabetic activity in streptozotocin-induced diabetic ICR mouse assessed as change in blood glucose level at 31.2 mg/kg after 0.5 hr by oral glucose tolerance test (RVb= 51.9 %); type: functional
Mus musculus [11] = experiment: Antidiabetic activity in streptozotocin-induced diabetic ICR mouse assessed as change in blood glucose level at 56.2 mg/kg after 0.5 hr by oral glucose tolerance test (RVb= 51.9 %); type: functional
Mus musculus [12] = experiment: Antidiabetic activity in streptozotocin-induced diabetic ICR mouse assessed as change in blood glucose level at 10 mg/kg after 1 hr by oral glucose tolerance test (RVb= 10.3 %); type: functional
Mus musculus [13] = experiment: Antidiabetic activity in streptozotocin-induced diabetic ICR mouse assessed as change in blood glucose level at 31.2 mg/kg after 1 hr by oral glucose tolerance test (RVb= 10.3 %); type: functional
Mus musculus [14] = experiment: Antidiabetic activity in streptozotocin-induced diabetic ICR mouse assessed as change in blood glucose level at 56.2 mg/kg after 1 hr by oral glucose tolerance test (RVb= 10.3 %); type: functional
Mus musculus [15] = experiment: Antidiabetic activity in streptozotocin-induced diabetic ICR mouse assessed as change in blood glucose level at 10 mg/kg after 1.5 hrs by oral glucose tolerance test (RVb= 0.005 %); type: functional
Mus musculus [16] = experiment: Antidiabetic activity in streptozotocin-induced diabetic ICR mouse assessed as change in blood glucose level at 31.2 mg/kg after 1.5 hrs by oral glucose tolerance test (RVb= 0.005 %); type: functional
Mus musculus [17] = experiment: Antidiabetic activity in streptozotocin-induced diabetic ICR mouse assessed as change in blood glucose level at 56.2 mg/kg after 1.5 hrs by oral glucose tolerance test (RVb= 0.005 %); type: functional
Mus musculus [18] = experiment: Antidiabetic activity in streptozotocin-induced diabetic ICR mouse assessed as change in blood glucose level at 10 mg/kg after 2 hrs by oral glucose tolerance test (RVb= -12.9 %); type: functional
Mus musculus [19] = experiment: Antidiabetic activity in streptozotocin-induced diabetic ICR mouse assessed as change in blood glucose level at 31.2 mg/kg after 2 hrs by oral glucose tolerance test (RVb= -12.9 %); type: functional
Mus musculus [20] = experiment: Antidiabetic activity in streptozotocin-induced diabetic ICR mouse assessed as change in blood glucose level at 56.2 mg/kg after 2 hrs by oral glucose tolerance test (RVb= -12.9 %); type: functional
Mus musculus [21] = experiment: Antihyperglycemic activity in ICR mouse assessed as change in blood glucose level at 31.2 mg/kg after 0.5 hr by oral glucose tolerance test (RVb= 59 %); type: functional
Mus musculus [22] = species on record: Mus musculus; experiment: Inhibition of alpha-glucosidase in streptozotocin-induced diabetic ICR mouse intestine assessed as lowering of blood glucose levels; type: functional, organism-based
Procedure, shortened: (§2)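 NAD (40 mg/kg ip) then STZ (100 mg/kg ip, 15 min later) diabetic male ICR mice, glucose >140 mg/dL after 7 days. Animals fasted 12 h, dosed orally in 0.05% Tween 80/saline, and given oral sucrose 2 g/kg 30 min later.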

Alpha-glucosidase MAL62 = Alpha-glucosidase MAL62 (Saccharomyces cerevisiae, UniProt P07265); experiment: as §1
Alpha-glucosidase MAL62, sequence (P07265 whole entry): as above

Mus musculus [23] = experiment: Antihyperglycemic activity in ICR mouse assessed as change in blood glucose level at 10 mg/kg after 0.5 hr by oral glucose tolerance test (RVb= 59 %); type: functional
Mus musculus [24] = experiment: Antihyperglycemic activity in ICR mouse assessed as change in blood glucose level at 10 mg/kg after 1 hr by oral glucose tolerance test (RVb= 1.5 %); type: functional
Mus musculus [25] = experiment: Antihyperglycemic activity in ICR mouse assessed as change in blood glucose level at 10 mg/kg after 1.5 hrs by oral glucose tolerance test (RVb= 2.5 %); type: functional
Mus musculus [26] = experiment: Antihyperglycemic activity in ICR mouse assessed as change in blood glucose level at 10 mg/kg after 2 hrs by oral glucose tolerance test (RVb= -12 %); type: functional
Mus musculus [27] = experiment: Antihyperglycemic activity in ICR mouse assessed as change in blood glucose level at 20 mg/kg after 0.5 hr by oral glucose tolerance test (RVb= 59 %); type: functional
Mus musculus [28] = experiment: Antihyperglycemic activity in ICR mouse assessed as change in blood glucose level at 20 mg/kg after 1 hr by oral glucose tolerance test (RVb= 1.5 %); type: functional
Mus musculus [29] = experiment: Antihyperglycemic activity in ICR mouse assessed as change in blood glucose level at 20 mg/kg after 1.5 hrs by oral glucose tolerance test (RVb= 2.5 %); type: functional
Mus musculus [30] = experiment: Antihyperglycemic activity in ICR mouse assessed as change in blood glucose level at 20 mg/kg after 2 hrs by oral glucose tolerance test (RVb= -12 %); type: functional
Mus musculus [31] = experiment: Antidiabetic activity in streptozotocin-induced diabetic ICR mouse assessed as change in blood glucose level at 10 mg/kg after 0.5 hr by oral sucrose tolerance test (RVb= 56 %); type: functional; procedure, shortened: as §2
Mus musculus [32] = experiment: Antidiabetic activity in streptozotocin-induced diabetic ICR mouse assessed as change in blood glucose level at 56.2 mg/kg after 0.5 hr by oral sucrose tolerance test (RVb= 56 %); type: functional; procedure, shortened: as §2
Mus musculus [33] = experiment: Antidiabetic activity in streptozotocin-induced diabetic ICR mouse assessed as change in blood glucose level at 10 mg/kg after 1 hr by oral sucrose tolerance test (RVb= 11.4 %); type: functional; procedure, shortened: as §2
Mus musculus [34] = experiment: Antidiabetic activity in streptozotocin-induced diabetic ICR mouse assessed as change in blood glucose level at 56.2 mg/kg after 1 hr by oral sucrose tolerance test (RVb= 11.4 %); type: functional; procedure, shortened: as §2
Mus musculus [35] = experiment: Antidiabetic activity in streptozotocin-induced diabetic ICR mouse assessed as change in blood glucose level at 10 mg/kg after 1.5 hrs by oral sucrose tolerance test (RVb= 6.1 %); type: functional; procedure, shortened: as §2
Mus musculus [36] = experiment: Antidiabetic activity in streptozotocin-induced diabetic ICR mouse assessed as change in blood glucose level at 56.2 mg/kg after 1.5 hrs by oral sucrose tolerance test (RVb= 6.1 %); type: functional; procedure, shortened: as §2
Mus musculus [37] = experiment: Antidiabetic activity in streptozotocin-induced diabetic ICR mouse assessed as change in blood glucose level at 10 mg/kg after 2 hrs by oral sucrose tolerance test (RVb= -4.3 %); type: functional; procedure, shortened: as §2
Mus musculus [38] = experiment: Antidiabetic activity in streptozotocin-induced diabetic ICR mouse assessed as change in blood glucose level at 56.2 mg/kg after 2 hrs by oral sucrose tolerance test (RVb= -4.3 %); type: functional; procedure, shortened: as §2

SMILES | Activity [1] | Activity (Mus musculus [9]) [%] | Activity (Mus musculus [10]) [%] | Activity (Mus musculus [11]) [%] | Activity (Mus musculus [12]) [%] | Activity (Mus musculus [13]) [%] | Activity (Mus musculus [14]) [%] | Activity (Mus musculus [15]) [%] | Activity (Mus musculus [16]) [%] | Activity (Mus musculus [17]) [%] | Activity (Mus musculus [18]) [%] | Activity (Mus musculus [19]) [%] | Activity (Mus musculus [20]) [%] | also measured
CCC/C=C1\OC(=O)C2=C[C@H]3CC[C@]21C1C2=C(CC[C@H]13)/C(=C\CCC)OC2=O (some centres undefined) | inactive | 32 | 44 | 57 | 5.7 | 32 | 52 | 5.7 | 23 | 25 | -5.5 | 8.8 | 8.9 | Activity (Mus musculus [2]): -28%; Activity (Mus musculus [3]): -35%; Activity (Mus musculus [4]): -50%; Activity (Mus musculus [5]): 41%; Activity (Mus musculus [6]): -3.8%; Activity (Mus musculus [7]): -13%; Activity (Mus musculus [8]): -27%; Activity (Mus musculus [21]): 3.8%
C=CCc1cc(OC)c2c(c1)OCO2 | inactive |  |  |  |  |  |  |  |  |  |  |  |  | 
CCCC=C1OC(=O)c2ccccc21 [(E)-BUTYLIDENEPHTHALIDE] | Dose-dependent effect | 35 | 27 | 12 | 3.5 | 3.3 | -5.2 | 1.5 | -0.3 | -12 | -7.4 | -9.1 | -21.7 | inhibition (Mus musculus [22]): Active; IC50 (Alpha-glucosidase MAL62): 2.35 mM; Ki (Alpha-glucosidase MAL62): 4.86 mM; Activity (Mus musculus [23]): -9%; Activity (Mus musculus [24]): -24%; Activity (Mus musculus [25]): -41%; Activity (Mus musculus [26]): -42%; Activity (Mus musculus [27]): 20%; Activity (Mus musculus [28]): -6.9%; Activity (Mus musculus [29]): -18%; Activity (Mus musculus [30]): -23%; Activity (Mus musculus [31]): 41%; Activity (Mus musculus [32]): 23%; Activity (Mus musculus [33]): 19%; Activity (Mus musculus [34]): 7.6%; Activity (Mus musculus [35]): 16%; Activity (Mus musculus [36]): 2.5%; Activity (Mus musculus [37]): 6.7%; Activity (Mus musculus [38]): 6.4%
